Results taken from ChEMBL document CHEMBL1128272, “Stereoselective LSD-like activity in a series of d-lysergic acid amides of (R)- and (S)-2-aminoalkanes” (J Med Chem, 1995).
Calls of active or inactive are those of the source. The calls are words filed in the database; no cut-off is given here.

Key:
Rattus norvegicus [1] = assay: Percentage of animals selecting drug lever in trained rats at a dose 1760 (nmol/kg); assay type: functional
Procedure, shortened: (§1)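 Two-lever drug discrimination in food-restricted rats (~80% free-feeding weight) trained on FR 50 to tell saline from LSD tartrate (186 nmol/kg, 0.08 mg/kg ip, 30 min pre-session). Test drugs were given ip in saline, 1 mL/kg. Test sessions ran under extinction, ending at 50 presses on either lever. Testing required 85% training accuracy. Counts of rats tested and disrupted were recorded, plus the percentage selecting the drug lever.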

Rattus norvegicus [2] = assay: Compound was tested for its effect on animals. Value reported as number of rats disrupted in trained rats at a dose of 1760 (nmol/kg); assay type: functional; procedure, shortened: as §1
[3] = target: T1, 5-hydroxytryptamine receptor 1A (Rattus norvegicus, UniProt P19327); assay: Binding affinity was measured against 5-hydroxytryptamine 1A receptor by displacement of [3H]8-OH-DPAT by lysergic acid amides
T1 sequence (P19327 whole entry): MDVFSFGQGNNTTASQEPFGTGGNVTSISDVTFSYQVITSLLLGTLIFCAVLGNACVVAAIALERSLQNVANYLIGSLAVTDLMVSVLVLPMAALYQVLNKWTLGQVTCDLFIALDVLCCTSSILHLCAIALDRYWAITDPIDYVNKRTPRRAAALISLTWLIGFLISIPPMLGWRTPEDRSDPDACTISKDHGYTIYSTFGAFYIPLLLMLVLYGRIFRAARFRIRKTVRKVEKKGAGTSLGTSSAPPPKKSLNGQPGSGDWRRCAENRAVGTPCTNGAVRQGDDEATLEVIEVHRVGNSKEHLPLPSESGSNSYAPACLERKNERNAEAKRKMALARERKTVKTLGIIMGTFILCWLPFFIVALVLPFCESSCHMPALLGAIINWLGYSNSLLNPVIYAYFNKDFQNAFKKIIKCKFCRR
Procedure, shortened: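 Rat hippocampal membranes from pooled male Sprague-Dawley rats, preincubated at 37 °C, in 50 mM Tris HCl (pH 7.4) with 0.5 mM Na2EDTA, 0.1% ascorbate and 10 μM pargyline. Competition against 0.75 nM [3H]-8-OH-DPAT for 10 min at 37 °C, then GF/C filtration and scintillation counting. Triplicates. Three to four experiments combined, analysed with EBDA/LIGAND.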

Rattus norvegicus [4] = assay: Effective dose in trained rats was determined at a dose of 220 (nmol/kg); assay type: functional, organism-based
Rattus norvegicus [5] = assay: Compound was tested for its effect on animals. Value reported as number of rats disrupted in trained rats at a dose of 440 (nmol/kg); assay type: functional; procedure, shortened: as §1
Rattus norvegicus [6] = assay: Percentage of animals selecting drug lever in trained rats at a dose 220 (nmol/kg); assay type: functional; procedure, shortened: as §1
Rattus norvegicus [7] = assay: Compound was tested for its effect on animals. Value reported as number of rats disrupted in trained rats at a dose of 186 (nmol/kg); assay type: functional; procedure, shortened: as §1
Rattus norvegicus [8] = assay: Percentage of animals selecting drug lever in trained rats at a dose 440 (nmol/kg); assay type: functional; procedure, shortened: as §1
[9] = target: T2, 5-hydroxytryptamine receptor 2A (Rattus norvegicus, UniProt P14842); assay: (§2) Binding affinity was measured against 5-hydroxytryptamine 2A receptor by displacement of [3H]- ketanserin by lysergic acid amides
Procedure, shortened: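 Rat frontal cortex membranes from pooled male Sprague-Dawley rats, preincubated at 37 °C, in 50 mM Tris HCl (pH 7.4) with 0.5 mM Na2EDTA, 0.1% ascorbate, 10 μM pargyline and 5.7 mM CaCl2. Displacement of 0.75 nM [3H]ketanserin with 200–400 μg protein for 15 min at 37 °C, then GF/C filtration. Triplicates. Three to four experiments combined.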

Rattus norvegicus [10] = assay: Percentage of animals selecting drug lever in trained rats at a dose 500 (nmol/kg); assay type: functional
Procedure, shortened: (§3)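 Drug-naive rats held at about 80% of free-feeding weight were trained on a two-lever FR50 food schedule to tell ip LSD tartrate (186 nmol/kg, 0.08 mg/kg) from saline, given 30 min before sessions. Test drugs were given ip in saline (1 mL/kg). Tests ran under extinction and ended at 50 presses on either lever. Rats had to hold 85% correct on training days. Read-out was % selecting the drug lever per dose.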

Rattus norvegicus [11] = assay: Percentage of animals selecting drug lever in trained rats at a dose 250 (nmol/kg); assay type: functional; procedure, shortened: as §1
Rattus norvegicus [12] = assay: Percentage of animals selecting drug lever in trained rats at a dose 63 (nmol/kg); assay type: functional; procedure, shortened: as §3
Rattus norvegicus [13] = assay: Potency in trained rats was determined with relative to reference compound […] at a dose of 63 (nmol/kg); assay type: functional
Rattus norvegicus [14] = assay: Compound was tested for its effect on animals. Value reported as number of rats disrupted in trained rats at a dose of 63 (nmol/kg); assay type: functional; procedure, shortened: as §1
Rattus norvegicus [15] = assay: Compound was tested for its effect on animals. Value reported as number of rats disrupted in trained rats at a dose of 125 (nmol/kg); assay type: functional; procedure, shortened: as §1
Rattus norvegicus [16] = assay: Compound was tested for its effect on animals. Value reported as number of rats disrupted in trained rats at a dose of 250 (nmol/kg); assay type: functional; procedure, shortened: as §1
Rattus norvegicus [17] = assay: Percentage of animals selecting drug lever in trained rats at a dose 125 (nmol/kg); assay type: functional; procedure, shortened: as §1
[18] = target: T2, 5-hydroxytryptamine receptor 2A; assay: as §2; remark: listed apart in the source
Procedure, shortened: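 Rat frontal cortex membranes from pooled male Sprague-Dawley rats, preincubated at 37 °C, in 50 mM Tris HCl (pH 7.4) with 0.5 mM Na2EDTA, 0.1% ascorbate, 10 μM pargyline and 5.7 mM CaCl2. Triplicates. Three to four experiments combined.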

Rattus norvegicus [19] = assay: Effective dose in trained rats was determined at a dose of 63 (nmol/kg) Value in parentheses are with 95% confidence intervals; assay type: functional
Rattus norvegicus [20] = assay: Compound was tested for its effect on animals. Value reported as number of rats disrupted in trained rats at a dose of 500 (nmol/kg); assay type: functional; procedure, shortened: as §1
Rattus norvegicus [21] = assay: Percentage of animals selecting drug lever in trained rats at a dose 86 (nmol/kg); assay type: functional; procedure, shortened: as §3
Rattus norvegicus [22] = assay: Percentage of animals selecting drug lever in trained rats at a dose 128 (nmol/kg); assay type: functional; procedure, shortened: as §1
Rattus norvegicus [23] = assay: Compound was tested for its effect on animals. Value reported as number of rats disrupted in trained rats at a dose of 128 (nmol/kg); assay type: functional; procedure, shortened: as §1
Rattus norvegicus [24] = assay: Compound was tested for its effect on animals. Value reported as number of rats disrupted in trained rats at a dose of 86 (nmol/kg); assay type: functional; procedure, shortened: as §1
Rattus norvegicus [25] = assay: Compound was tested for its effect on animals. Value reported as number of rats disrupted in trained rats at a dose of 171 (nmol/kg); assay type: functional; procedure, shortened: as §1
Rattus norvegicus [26] = assay: Compound was tested for its effect on animals. Value reported as number of rats disrupted in trained rats at a dose of 426 (nmol/kg); assay type: functional; procedure, shortened: as §1
Rattus norvegicus [27] = assay: Percentage of animals selecting drug lever in trained rats at a dose 426 (nmol/kg); assay type: functional; procedure, shortened: as §1
Rattus norvegicus [28] = assay: Compound was tested for its effect on animals. Value reported as number of rats disrupted in trained rats at a dose of 213 (nmol/kg); assay type: functional; procedure, shortened: as §1
Rattus norvegicus [29] = assay: Percentage of animals selecting drug lever in trained rats at a dose 171 (nmol/kg); assay type: functional; procedure, shortened: as §1
Rattus norvegicus [30] = assay: Effective dose in trained rats was determined at a dose of 86 (nmol/kg); assay type: functional, organism-based
Rattus norvegicus [31] = assay: Percentage of animals selecting drug lever in trained rats at a dose 213 (nmol/kg); assay type: functional; procedure, shortened: as §1
Rattus norvegicus [32] = assay: Percentage of animals selecting drug lever in trained rats at a dose 55 (nmol/kg); assay type: functional; procedure, shortened: as §3
Rattus norvegicus [33] = assay: Percentage of animals selecting drug lever in 1-Trained rats at a dose 220 (nmol/kg); assay type: functional; procedure, shortened: as §1
Rattus norvegicus [34] = assay: Compound was tested for its effect on animals. Value reported as number of rats disrupted in trained rats at a dose of 220 (nmol/kg); assay type: functional; procedure, shortened: as §1
Rattus norvegicus [35] = assay: Compound was tested for its effect on animals. Value reported as number of rats disrupted in trained rats at a dose of 55 (nmol/kg); assay type: functional; procedure, shortened: as §1
Rattus norvegicus [36] = assay: Potency in trained rats was determined with relative to reference compound […] at a dose of 55 (nmol/kg); assay type: functional
Rattus norvegicus [37] = assay: Effective dose in trained rats was determined at a dose of 55 (nmol/kg) Value in parentheses are with 95% confidence intervals; assay type: functional
Rattus norvegicus [38] = assay: Percentage of animals selecting drug lever in 1-Trained rats at a dose 110 (nmol/kg); assay type: functional; procedure, shortened: as §1
Rattus norvegicus [39] = assay: Compound was tested for its effect on animals. Value reported as number of rats disrupted in trained rats at a dose of 110 (nmol/kg); assay type: functional; procedure, shortened: as §1

T2 sequence (P14842 whole entry): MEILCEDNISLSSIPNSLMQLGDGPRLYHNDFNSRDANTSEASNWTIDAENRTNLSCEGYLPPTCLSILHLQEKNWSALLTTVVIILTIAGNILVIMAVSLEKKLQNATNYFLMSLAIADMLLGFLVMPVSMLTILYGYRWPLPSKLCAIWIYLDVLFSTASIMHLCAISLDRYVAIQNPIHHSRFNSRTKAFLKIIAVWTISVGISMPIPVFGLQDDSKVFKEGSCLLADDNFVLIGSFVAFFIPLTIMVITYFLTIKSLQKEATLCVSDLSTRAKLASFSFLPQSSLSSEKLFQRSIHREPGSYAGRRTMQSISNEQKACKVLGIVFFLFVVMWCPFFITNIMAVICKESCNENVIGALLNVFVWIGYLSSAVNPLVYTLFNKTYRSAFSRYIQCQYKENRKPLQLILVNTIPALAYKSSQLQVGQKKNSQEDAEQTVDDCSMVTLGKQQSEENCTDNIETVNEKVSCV

Compound: CCCC(C)NC(=O)[C@@H]1C=C2c3cccc4[nH]cc(c34)C[C@H]2N(C)C1 (stereo partly specified)
- SDL (Rattus norvegicus [1]): 25%
- D (Rattus norvegicus [2]): 11%
- Ki [3]: 8 nM
- ED50 (Rattus norvegicus [4]): inactive
- D (Rattus norvegicus [5]): 0%
- SDL (Rattus norvegicus [6]): 0%
- D (Rattus norvegicus [7]): 0%
- SDL (Rattus norvegicus [8]): 0%
- Ki [9]: 105 nM

Compound: CCC(CC)NC(=O)[C@@H]1C=C2c3cccc4[nH]cc(c34)C[C@H]2N(C)C1
- SDL (Rattus norvegicus [10]): 92%
- Ki [3]: 2.1 nM
- SDL (Rattus norvegicus [11]): 85%
- SDL (Rattus norvegicus [12]): 58%
- Potency (Rattus norvegicus [13]): 0.92
- D (Rattus norvegicus [14]): 0%
- D (Rattus norvegicus [15]): 0%
- D (Rattus norvegicus [16]): 0%
- SDL (Rattus norvegicus [17]): 67%
- Ki [18]: 8 nM
- ED50 (Rattus norvegicus [19]): 0.052 µmol/kg
- D (Rattus norvegicus [20]): 14%

Compound: CCCCCC(C)NC(=O)[C@@H]1C=C2c3cccc4[nH]cc(c34)C[C@H]2N(C)C1 (stereo partly specified)
- Ki [3]: 14 nM
- Ki [18]: 357 nM

Compound: CCCC[C@@H](C)NC(=O)[C@@H]1C=C2c3cccc4[nH]cc(c34)C[C@H]2N(C)C1
- SDL (Rattus norvegicus [21]): 22%
- SDL (Rattus norvegicus [22]): 40%
- D (Rattus norvegicus [23]): 0%
- Ki [3]: 0.32 nM
- D (Rattus norvegicus [24]): 10%
- D (Rattus norvegicus [25]): 0%
- D (Rattus norvegicus [26]): 0%
- SDL (Rattus norvegicus [27]): 0%
- D (Rattus norvegicus [28]): 27%
- SDL (Rattus norvegicus [29]): 55%
- Ki [18]: 16 nM
- ED50 (Rattus norvegicus [30]): Weak activity
- SDL (Rattus norvegicus [31]): 50%

Compound: CCC[C@@H](C)NC(=O)[C@@H]1C=C2c3cccc4[nH]cc(c34)C[C@H]2N(C)C1
- SDL (Rattus norvegicus [32]): 14%
- Ki [3]: 0.6 nM
- SDL (Rattus norvegicus [33]): 100%
- D (Rattus norvegicus [34]): 30%
- D (Rattus norvegicus [35]): 0%
- Potency (Rattus norvegicus [36]): 0.47
- ED50 (Rattus norvegicus [37]): 0.102 µmol/kg
- Ki [18]: 4.5 nM
- SDL (Rattus norvegicus [38]): 44%
- D (Rattus norvegicus [39]): 0%
